Data published in the EternaBench riboswitch data.

Legend:
MS2 coat protein [1] = assay: apparent Kd, MS2 coat protein; higher = weaker binding; RNA-MaP array
Procedure, shortened: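 For each design, the apparent Kd is the median of binding-curve fits across its clusters. Designs measured on fewer than 10 clusters were dropped. The RNAs were transcribed from sequenced DNA templates on an Illumina sequencing chip and incubated at room temperature, with or without input ligand, with fluorescently labeled MS2 coat protein at 1.5 nM to 3 μM.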

MS2 coat protein [2] = assay: apparent Kd, MS2 coat protein; higher = weaker binding; RNA-MaP array; FMN 200 µM where present
Procedure, shortened: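 SNAP-549-labelled MS2 coat protein, doubled from 0.7 or 1.5 nM to 3 µM, was titrated over designs transcribed by stalled E. coli RNA polymerase on Illumina sequencing-chip clusters. Titrations were run without and then with constant ligand in 100 mM Tris-HCl pH 7.5, 80 mM KCl, 4 mM MgCl2, BSA, DTT, yeast tRNA and Tween-20. The apparent Kd is the median of filtered per-cluster fits to green signal normalised to red-channel RNA signal and control-cluster median Fmax.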

[3] = designed as: ON switch for flavin mononucleotide, no ligand
[4] = ligand present: flavin mononucleotide, designed as: ON switch for flavin mononucleotide
[5] = designed as: OFF switch for flavin mononucleotide, no ligand
[6] = ligand present: flavin mononucleotide, designed as: OFF switch for flavin mononucleotide
[7] = designed as: ON switch for theophylline, no ligand
[8] = ligand present: theophylline, designed as: ON switch for theophylline

Sequence	apparent Kd (MS2 coat protein [2]; [5]) [µM]	apparent Kd (MS2 coat protein [2]; [6]) [µM]	also measured
GCAUACAGCAAGAAGGUGGCAUCGACUAUGGCCCAAGGAUAUUGCGGUACUACAUGAGGAUCACCCAUGUGUUCAUGAUUAUAG			apparent Kd (MS2 coat protein [1]; [3]): 0.0355 µM; apparent Kd (MS2 coat protein [1]; [4]): 0.0302 µM
UGAACGUCAAGGCAGGAUAUUCUCAAGACAACAUGAGGAUCACCCAUGUUACAACGAUAAAUGAUGAAGAAGGGCCAGGGAUCAUA			apparent Kd (MS2 coat protein [1]; [3]): 0.0118 µM; apparent Kd (MS2 coat protein [1]; [4]): 0.00633 µM
GCAAAGUAAGAAGGAUAUGCGUCCGGUGAACAACAACGCGAUCGAACAUGAGGAUCACCCAUGUCGCAGAAGGUCUGAGAAUUC			apparent Kd (MS2 coat protein [1]; [5]): 0.0274 µM; apparent Kd (MS2 coat protein [1]; [6]): 0.0403 µM
CCGCCCUACCGCGAUACCAGUACGGCAGUUAACAUGAGGAUCACCCAUGUGCAAACAUAAUACCCUUGGCAGCGCCUGAAUCCAU			apparent Kd (MS2 coat protein [1]; [7]): 0.0177 µM; apparent Kd (MS2 coat protein [1]; [8]): 0.0173 µM
CACGCCAGAUCUCAGGAUAUCCCACAUCAAACAUGAGGAUCACCCAUGUGACAUAUAUAGAACAUGGAGAAGGGAGCACAUGCGGC			apparent Kd (MS2 coat protein [1]; [3]): 0.209 µM; apparent Kd (MS2 coat protein [1]; [4]): 0.113 µM
AAACCAUCAAACACAUGAGGAUCACCCAUGUCUAAAGAAAUGUAGGAUAUGUAAUACCUAGUCAAACAGAAGGACAUUCAAGAU			apparent Kd (MS2 coat protein [1]; [3]): 0.00939 µM; apparent Kd (MS2 coat protein [1]; [4]): 0.00835 µM
UCCCUGCAAGGAUAUACAUGAGGAUCACCCAUGUUUACACACGAAAAUUUGGAGAUAGGUAGAAGGUGCAUUUU			apparent Kd (MS2 coat protein [1]; [5]): 0.0126 µM; apparent Kd (MS2 coat protein [1]; [6]): 0.0118 µM
CCAAGAGUACUAGGAUAUUCCGGCCACGCACAUGAGGAUCACCCAUGUGAGACUCUCAGACGGUCGAAGAAGGAGUUGCAGGCU			apparent Kd (MS2 coat protein [1]; [5]): 0.0348 µM; apparent Kd (MS2 coat protein [1]; [6]): 0.0309 µM
GACGAAUCGGCAGGAUAUCUAGAUGAGCCAGAAUGUAAUUGAGUUGACAUGAGGAUCACCCAUGUAGAGAAGGGCCCAUCCAUU			apparent Kd (MS2 coat protein [1]; [5]): 0.0121 µM; apparent Kd (MS2 coat protein [1]; [6]): 0.0207 µM
GAUAACAUGAGGAUCACCCAUGUGGCGUCGCGAGGACCGGUACGGCCGCCACUCGGCAGUUCAACUCGAAUAUAGUGAUCGAAGU			apparent Kd (MS2 coat protein [1]; designed as: ON switch for tryptophan, no ligand): 0.138 µM; apparent Kd (MS2 coat protein [1]; ligand present: tryptophan, designed as: ON switch for tryptophan): 0.0876 µM
AAUCCAAGAAAUGAUACCAGUCCCACUCAGGACAUGAGGAUCACCCAUGUAAUACAGGGAGACCCUUGGCAGCAUCGAAUAAACA			apparent Kd (MS2 coat protein [1]; [7]): 0.432 µM; apparent Kd (MS2 coat protein [1]; [8]): 0.0827 µM
AUCAGUCUAGAAGGAUAUCAGCCCGAAGCCGAGUGAGAAGGUCUAGACAUGAGGAUCACCCAUGUCACAGCAACUAUCAAGAAC			apparent Kd (MS2 coat protein [1]; [5]): 0.00974 µM; apparent Kd (MS2 coat protein [1]; [6]): 0.0191 µM
CACCGGAAUGGAGGAUAUCCUACACAUGAGGAUCACCCAUGUUAUUUAUAGCUAUUAAAAGUUCGGGAGAAGGCCAAGCGAUUC			apparent Kd (MS2 coat protein [1]; [3]): 0.0287 µM; apparent Kd (MS2 coat protein [1]; [4]): 0.0132 µM
UGAUCGAGAGAUCUUAGAUUCUGGUAGGAUAUACAUUAUGUAUGAUAUACAUGAGGAUCACCCAUGUAGAAGGACUAGAGUCUA	0.0062	0.00939	
UGAUAGCACAGAGGAUAUGCGUAUAGUUAUCACUACAUGAGGAUCACCCAUGUAGAAGGCUGUGCUAUCUAAGUCGGAAACGAC	0.00585	0.00611	
GUGAAGGUAGGAUAUACGAUAAUAUAGGGUAGAUAUAUAACACAUGAGGAUCACCCAUGUAGAAGGACCAAGUG	0.0463	0.11	
GUAGUGUAUGUAGGAUAUGUGAAGCAAAGCUUCACAGAAGGACAUGAGGAUCACCCAUGUAUUGCAGUCAGCAAUCUGACUGCU	0.041	0.145	
CGGUACUUAGGAUAUACAUGAGGAUCACCCAUGUAGAAAUGGUGGGUGCCGUCCUGUGGUAGAAGGAAGAAUCG	0.0285	0.0502	
UGUCGGAGCAGAGGAUAUAUACAUGAGGAUCACCCAUGUAAAUGAAUGAGCUGGAAACAGCAAGUAUAGAAGGCUGCUCCGACA		0.0165	
GGCUAGUCAGGAUAUACGAACAUGUCAAAAGACGUGAAGGGACAUGAGGAUCACCCAUGUAGAAGGGACUAGCU	0.0248	0.165	
GACUUUCGGGCAGGAUAUGGGUGCCGUCAAGACAUGAGGAUCACCCAUGUCCCAUACACGAGCGCUCAGAAGGGCUCAUUGUAG			apparent Kd (MS2 coat protein [2]; [3]): 0.067 µM; apparent Kd (MS2 coat protein [2]; [4]): 0.0329 µM
UGAUAGGACAGAGGAUAUGCCGAUAGGAUCUAUUAUCGAAGAAUCCUCACAUGAGGAUCACCCAUGUAGAAGGCUGUCCUAUCU	0.00932	0.0366	
GAAUUCGCAUGAGGAUAUGCACUCAUUUCAUGUGCAGAAGGUAUUUCAUUAGACAUGAGGAUCACCCAUGUAUUGGUCAUUAAC			apparent Kd (MS2 coat protein [2]; [3]): 0.0193 µM; apparent Kd (MS2 coat protein [2]; [4]): 0.0147 µM
CAAGGAUACUUAUAAGCUGACAAACCAGAAGGAUGAGCCUCUACAUGAGGAUCACCCAUGUGUUCGUAGGAUAUGGGUCGGAAG			apparent Kd (MS2 coat protein [2]; [3]): 0.0113 µM; apparent Kd (MS2 coat protein [2]; [4]): 0.0315 µM
UCAUAUAUACAAGGAUAUCAAUUAUUUACACAUCCUACAUGAGGAUCACCCAUGUUUUAAUAUAUUGAGAAGGUGUAAUGUCGG			apparent Kd (MS2 coat protein [2]; [3]): 0.0249 µM; apparent Kd (MS2 coat protein [2]; [4]): 0.0319 µM
GUUUUCGCAUGAGGAUAUGCUCGCAAUUCAAGAGCAGAAGGUAUGUCUAUAGACAUGAGGAUCACCCAUGUAUUUAUCAUUGAA			apparent Kd (MS2 coat protein [2]; [3]): 0.218 µM; apparent Kd (MS2 coat protein [2]; [4]): 0.0587 µM

Sequence	apparent Kd (MS2 coat protein [2]; [5]) [µM]	apparent Kd (MS2 coat protein [2]; [6]) [µM]	also measured
UUAAUUAAUUAAUUCGUCAUUACAUGAGGAUCACCCAUGUAUAAGGAUAUGCAGUGGAAUACACUGCAGAAGGUAUACAAGACG	0.0184	0.0266	
UGUCGGAGCAGAGGAUAUUACAUGAGGAUCACCCAUGUAUGAACCAAUAGCUGGAAACAGCAAUGUAAGAAGGCUGCUCCUACA	0.0125	0.147	
AGAAACUACGAGAAGGACAUGUGGUCCUUCGAAAACAUGAGGAUCACCCAUGUAGGAUAUCGUAGUUUCAGGAUCGUGAGAUCA	0.0182	0.00437	
CUGUUAUAUGAAGGAUAUACUUAACAUGAGGAUCACCCAUGUGGUGUUGUGAGUGAGUGAGUUUAGUAGAAGGUCAAUUCUUUU	0.207	0.221	
GCACUGGCAGGAUAUACAUGAGGAUCACCCAUGUGACCCUUGAUGUACUCGCGUACACGUAGAAGGGCCUGUGC	0.12	0.571	
UUACUCAUGUAAGGAUAUGCAGCCGAAACGGCUGUAGAAGGUACUAAAAUACAUGAGGAUCACCCAUGUCUUUUUAAUUUAGAC			apparent Kd (MS2 coat protein [2]; [3]): 0.103 µM; apparent Kd (MS2 coat protein [2]; [4]): 0.0746 µM
GCACAUGGCAUAGGAUAUAGAGCUUUAGUUUAUAUAGGUAGUUGGACUUAACUAGAAGGAUGGUACAUGAGGAUCACCCAUGUU			apparent Kd (MS2 coat protein [2]; [3]): 0.0206 µM; apparent Kd (MS2 coat protein [2]; [4]): 0.0174 µM
AAAUCGGCAGGAUAUACAUGAGGAUCACCCAUGUAAAUUUUUCGUUUAACUUGAAUGUGUAGAAGGGCCAUAAA	0.0256	0.0271	
AAUUCAAACAGAGGAUAUUGUUUAUCUCUAUUGCAAGAAGGCUGAUCUUACUACCCACUUAUGAAACAUGAGGAUCACCCAUGU			apparent Kd (MS2 coat protein [2]; [3]): 0.0346 µM; apparent Kd (MS2 coat protein [2]; [4]): 0.0301 µM
CAUAACUUUGAUCUCUCCUACAUGAGGAUCACCCAUGUUGAGAGAAGGAGGCGGCGGAGUGCCGCCUAGGAUAUCUGAAGGGUC	0.00606	0.00735	
GCAGGUUAAGUCAGGAUAUACCUAUGGAUACAUAGGUAGAAGGGACAUGAGGAUCACCCAUGUUCCUCACCUGC	0.0156	0.0343	
UCAUCGUGAGGAUAUUAUCGUAAGUGCAGGGUCUGACUUAGUAAGAAGGCACAUGAGGAUCACCCAUGUCCCUC	0.0202	0.0285	
AAUUAAUUGUAGAAGGUACUUAAUUAUGUUAUGUAAGGAUAUACGUAAUUAUUACGACAUGUAUGACAUGAGGAUCACCCAUGU			apparent Kd (MS2 coat protein [2]; [3]): 0.00772 µM; apparent Kd (MS2 coat protein [2]; [4]): 0.00782 µM
UAUUAGUUAGGAUAUACAUGAGGAUCACCCAUGUCACGGGUCCACUUGUCCUAUGCGUGUAGAAGGAGCGACCC	0.0195	0.0208	
CUUCAAGAUGUGAGGAUAUCGCCGAUGAGGAUAGUUGAGAAGGUACAUGAGGAUCACCCAUGUAGGCUGGGUUU	0.0319	0.0421	
ACCAGUGCAUCAGGAUAUCCUCACAUGAGGAUCACCCAUGUAAUGAGCCGAGGAGAAGGGAUGUGAACUCCAGUUAUCGAUCGU			apparent Kd (MS2 coat protein [2]; [3]): 0.101 µM; apparent Kd (MS2 coat protein [2]; [4]): 0.0141 µM
CCAUCGAGUGUGAGGAUAUGCUGUUCGAAAGAGCAGCAGAAGGCACAUGAGGAUCACCCAUGUGGAUACGGUGG	0.0291	0.212	
CUAUUAUUGAUCCAUUUUUUCAACAUGAGGAUCACCCAUGUGCAGGAUAUCGUGAUUAUUAUCAACGAGAAGGGCAAAUUCACG	0.0457	0.149	
CUCUUGUGAGGAUAUCAGUAGUAAAAAAAUAAAAUUACUACUGAGAAGGCACAUGAGGAUCACCCAUGUGACUU	0.0262	0.0305	
AAUAUAAGAGCUGGACUCAAAAGAACAUGAGGAUCACCCAUGUAGGAUAUCAGCACGAUAAGUGCUGAGAAGGACAACCAGCUC	0.0144	0.0152	
AAUAACAGAGGAUAUACUGUUUUAUGUGUUUAUUGUUUUAAACAUGAGGAUCACCCAUGUAGAAGGCUGAAUGA	0.0438	0.0419	
UGUUUUCAUGUAGGAUAUGCUUGUCGUAGAUACGCAGAAGGACAUGAGGAUCACCCAUGUUAAAGCGACAGAGUAUAGAUUCUU	0.0163	0.0223	
CUAUGAGCGAUAGGAUAUACUGAGAUUGAAUGGGUAGAAGGAUCGAUCGUGUAGAAGACAUGAGGAUCACCCAUGUUACGGGCC			apparent Kd (MS2 coat protein [2]; [3]): 0.0739 µM; apparent Kd (MS2 coat protein [2]; [4]): 0.0935 µM
GCCGCAGGAACAGGAUAUGUGGGCAUAAAAUUAUACCAGGCCCACAUGAGGAUCACCCAUGUGACACAGAAGGGUUCCUAAAUA			apparent Kd (MS2 coat protein [2]; [3]): 0.619 µM; apparent Kd (MS2 coat protein [2]; [4]): 0.0298 µM
ACGUCUUAGUAGAAGGGACAUCGGCUGGUAAGCAUCAUCUCCUUCUCACAUGAGGAUCACCCAUGUCAGGAUAUACUAAGAGUC	0.0123	0.0382	
UCGGCGCGAGGAUAUGCGGCUGGUGCUUCGGGCCCUCGCGUACAUGAGGAUCACCCAUGUAGAAGGCGCGCCGC	0.0322	0.0386	
